The RNAGym collection of RNA variant scans (doi:10.1002/anie.201605470)

B1: Osa-1-4 twister ribozyme (parent)
chain: CCGCCUAACACUGCCAAUGCCGGUCCCAAGCCCGGAUAAAAGUGGAGGGGGCGG

Variants of: B1
Assay: self-cleavage, relative activity (ratio to wild type); higher = more cleavage; co-transcriptional
How it was run: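 The 48 positions downstream of the cleavage site in a 54-nucleotide Oryza sativa twister ribozyme template were synthesised at 97 % wild-type base and 1 % of each other base. The template was transcribed in vitro at 37 °C for 2 h, with self-cleavage allowed during transcription. Reads with or without upstream sequence after deep sequencing marked cleavage status, and relative activity is fraction cleaved normalised to wild type.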

Variant	self-cleavage
A8G C52U	0.73
A8G C52A	0.44
A8G C52G	0.58
A8U C52A	0.25
A8U C52U	0.57
A8U C52G	0.49
A8U G19C	0.03
A8U G19A	0.08
A8U G19U	0.05
A8C G50U	0.08
A8C G50C	0.08
A8C G50A	0.06
A8G G54A	0.27
A8G G54U	0.32
A8G G54C	0.21
A8G C15U	0.13
A8G C15G	0.29
A8G C15A	0.12
A8U G13U	0.02
A8U G13C	0.03
A8U G13A	0.05
A8G U12C	0.12
A8G U12A	0.16
A8G U12G	0.15

Variant	self-cleavage
A8G C9G	0.2
A8G C9A	0.13
A8G C9U	0.1
C9A G42A	0.09
C9A G42C	0.04
C9A G42U	0.03
A8G C26G	0.27
A8G C26U	0.18
A8G C26A	0.04
C9A G19A	0.1
C9A G19C	0.04
C9A G19U	0.07
A8G C31U	0.1
A8G C31A	0.03
A8G C31G	0.08
A8C G49U	0.03
A8C G49A	0.02
A8C G49C	0.02
C9A G35U	0.32
C9A G35A	0.24
C9A G35C	0.11
A8C G13C	0.07
A8C G13U	0.01
A8C G13A	0.03

Variant	self-cleavage
A8G G19A	0.15
A8G G19C	0.07
A8G G19U	0.1
A8U G51A	0.14
A8U G51C	0.04
A8U G51U	0.08
A8C U18G	0.17
A8C U18A	0.07
A8C U18C	0.08
C9A G34U	0.11
C9A G34C	0.08
C9A G34A	0.19
A8G C32G	0.13
A8G C32U	0.07
A8G C32A	0.05
A8G G50U	0.43
A8G G50C	0.27
A8G G50A	0.53
A8G C25G	0.08
A8G C25U	0.16
A8G C25A	0.08
A8G G51A	0.22
A8G G51C	0.08
A8G G51U	0.11

Variant	self-cleavage
A8C C32G	0.03
A8C C32U	0.02
A8C C32A	0.04
A8C G23A	0.08
A8C G23C	0.02
A8C G23U	0.07
A8C U24C	0.08
A8C U24G	0.01
A8C U24A	0.03
A8G U37C	0.68
A8G U37A	0.56
A8G U37G	0.75
A8U G47U	0.05
A8U G47A	0.06
A8U G47C	0.05
C9A G13U	0.04
C9A G13A	0.02
C9A G13C	0.03
A8C G30A	0.01
A8C G30C	0.03
A8C G30U	0.01
A8U U18A	0.39
A8U U18C	0.26
A8U U18G	0.56

Variant	self-cleavage
A8U C31G	0.05
A8U C31U	0.06
A8U C31A	0.03
A8G C27A	0.14
A8G C27U	0.11
A8G C27G	0.11
C9A G30A	0.02
C9A G30U	0.01
C9A G30C	0.02
A8G U43G	0.15
A8G U43A	0.23
A8G U43C	0.14
A8C G35A	0.08
A8C G35C	0.08
A8C G35U	0.09
A8G U24G	0.03
A8G U24C	0.1
A8G U24A	0.12
A8U C32A	0.03
A8U C32U	0.06
A8U C32G	0.07
A8U C20G	0.06
A8U C20U	0.41
A8U C20A	0.48

Variant	self-cleavage
A8C U37A	0.06
A8C U37C	0.07
A8C U37G	0.1
A8U C14G	0.05
A8U C14A	0.04
A8U C14U	0.1
C9A G45A	0.04
A8U U37G	0.54
A8U U37A	0.31
A8U U37C	0.36
A8C G47U	0.04
A8C G47A	0.04
A8C G47C	0.03
A8U G50U	0.35
A8U G50C	0.24
A8U G50A	0.26
A8U G42C	0.06
A8U G42A	0.1
A8U G42U	0.03
A8G C21U	0.38
A8G C21A	0.14
A8G C21G	0.09
C9A G44C	0.5
C9A G44A	0.47

Variant	self-cleavage
C9A G44U	0.63
A8U G48U	0.04
A8U G48C	0.05
A8U G48A	0.05
A8U G49A	0.05
A8U G49C	0.04
A8U G49U	0.05
C9A	0.48
A8G G34C	0.13
A8G G34U	0.16
A8G G34A	0.27
A8G G45U	0.14
A8G G45A	0.09
A8G G45C	0.05
A8G U18C	0.39
A8G U18A	0.57
A8G U18G	0.49
A8U C15G	0.15
A8U C15U	0.08
A8U C15A	0.08
A8C G45A	0.04
A8C G45U	0.04
A8C G45C	0.02
A8C U43A	0.08

Variant	self-cleavage
A8C U43C	0.08
A8C U43G	0.08
A8C G51A	0.06
A8C G51U	0.05
A8C G51C	0.03
A8U C11U	0.11
A8U C11G	0.08
A8U C11A	0.08
A8U C33A	0.05
A8U C33G	0.04
A8U C33U	0.09
A8C C26U	0.06
A8C C26A	0.03
A8C C26G	0.02
A8U C25A	0.07
A8U C25U	0.11
A8U C25G	0.05
A8U G45C	0.04
A8U G45A	0.05
A8U G45U	0.08
A8G G35A	0.4
A8G G35C	0.16
A8G G35U	0.35
A8C G42A	0.06

Variant	self-cleavage
A8C G42C	0.04
A8C G42U	0.04
A8U C9A	0.09
A8U C9U	0.09
A8U C9G	0.11
A8C G54U	0.11
A8C G54C	0.06
A8C G54A	0.09
A8U G22C	0.03
A8U G22A	0.12
A8U G22U	0.08
A8U C21G	0.07
A8U C21A	0.08
A8U C21U	0.28
A8C C31A	0.01
A8C C31G	0.02
A8C C31U	0.05
A8C U12G	0.16
A8C U12C	0.07
A8C U12A	0.06
A8C G34A	0.07
A8C G34U	0.07
A8C G34C	0.06
A8G C20U	0.58

Variant	self-cleavage
A8G C20G	0.09
A8G C20A	0.49
A8U U43A	0.09
A8U U43C	0.08
A8U U43G	0.08
A8U G35C	0.08
A8U G35A	0.27
A8U G35U	0.18
A8C G19A	0.07
A8C G19C	0.08
A8C G19U	0.06
A8C C25A	0.05
A8C C25G	0.03
A8C C25U	0.07
A8C C33A	0.06
A8C C33G	0.03
A8C C33U	0.06
A8G G48C	0.05
A8G G48A	0.06
A8G G48U	0.04
A8U G23U	0.03
A8U G23A	0.08
A8U G23C	0.04
A8U C27A	0.06

Variant	self-cleavage
A8U C27G	0.05
A8U C27U	0.07
A8C C21U	0.06
A8C C21G	0.05
A8C C21A	0.09
A8U G54A	0.17
A8U G54C	0.13
A8U G54U	0.32
A8U	0.49
A8G	0.71
A8G C33A	0.1
A8G C33G	0.07
A8G C33U	0.21
A8G G22C	0.07
A8G G22U	0.15
A8G G22A	0.2
A8G C14A	0.07
A8G C14G	0.1
A8G C14U	0.14
A8C C27U	0.04
A8C C27G	0.03
A8C C27A	0.13
A8G G42C	0.12
A8G G42U	0.04

Variant	self-cleavage
A8G G42A	0.14
C9A G22U	0.12
C9A G22C	0.03
C9A G22A	0.34
A8G G30A	0.06
A8G G30C	0.07
A8G G30U	0.04
A8C C52A	0.12
A8C C52G	0.15
A8C C52U	0.09
A8U C26G	0.05
A8U C26U	0.12
A8U C26A	0.03
A8C G44U	0.08
A8C G44A	0.07
A8C G44C	0.07
A8G G53A	0.16
A8G G53U	0.11
A8G G53C	0.08
A8U G44C	0.09
A8U G44U	0.13
A8U G44A	0.27
A8U G30A	0.02
A8U G30C	0.03

Variant	self-cleavage
A8U G30U	0.02
A8U U24G	0.02
A8U U24A	0.03
A8U U24C	0.05
C9A G23U	0.02
C9A G23A	0.06
C9A G23C	0.01
A8G G49U	0.06
A8G G49A	0.08
A8G G49C	0.05
A8U U12A	0.1
A8U U12C	0.06
A8U U12G	0.07
A8C G53C	0.02
A8C G53U	0.06
A8C G53A	0.07
A8G G47U	0.1
A8G G47C	0.07
A8G G47A	0.11
A8C C20U	0.09
A8C C20A	0.08
A8C C20G	0.03
A8C G22A	0.09
A8C G22C	0.03

Variant	self-cleavage
A8C G22U	0.07
A8U G53U	0.1
A8U G53A	0.12
A8U G53C	0.05
A8G G13A	0.1
A8G G13U	0.03
A8G G13C	0.03
A8U G34U	0.1
A8U G34C	0.09
A8U G34A	0.13
A8G G23C	0.05
A8G G23U	0.06
A8G G23A	0.13
A8C G48C	0.02
A8C G48A	0.02
A8C G48U	0.03
A8G G44C	0.35
A8G G44U	0.45
A8G G44A	0.39
A8G C11U	0.19
A8G C11A	0.15
A8G C11G	0.17
